ChEMBL document CHEMBL3853338 (Bioorg Med Chem Lett, 2016)
Active and inactive are the calls of the source. The calls are words filed in the database; no cut-off is given here.

Experiments:
[1] = Fraction unbound in mouse brain assessed as compound level in insoluble tissue fraction at 10 uM after 1 hr by LC-MS/MS analysis; format: ADME, tissue-based; details: in the assay text read “soluble supernatant fraction” for “insoluble tissue fraction”
Method in brief: (§1)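 Compound at 10 µM incubated 1 h at 37 °C with homogenized mouse brain tissue in HBSS (1% final DMSO); after centrifugation, percent of compound in insoluble tissue fraction and soluble supernatant determined by LC–MS/MS.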

[2] = Drug level in mouse brain assessed as compound level in soluble tissue fraction at 10 uM after 1 hr by LC-MS/MS analysis; format: ADME, tissue-based; method in brief: as §1
[3] = Ratio of temozolomide AUC to compound AUC for drug level in brain of Sprague-Dawley rat; format: ADME; details: in vivo
[4] = AUC in Sprague-Dawley rat brain at 10 mg/kg, iv after 30 to 180 mins by LC-MS/MS analysis; format: ADME, organism-based
Method in brief: (§2)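 Healthy male Sprague Dawley rats, n = 3 per time point, given 10 mg/kg IV; brain and plasma sampled at 30, 90 and 180 min post dose; drug levels by LC–MS/MS (plasma ng/ml, brain ng/g). AUC summed from straight-line segments joining the three time points.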

[5] = Ratio of AUC in brain to plasma of Sprague-Dawley rat at 10 mg/kg, iv after 30 to 180 mins by LC-MS/MS analysis; format: ADME, organism-based; details: read-out: Ratio AUC
Method in brief: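 Male Sprague Dawley rats (n = 3 per time point) dosed IV at 10 mg/kg; brain and plasma taken 30, 90, 180 min after dosing and assayed by LC–MS/MS; three-point linear-segment AUCs computed; ratio = AUCbrain divided by AUCplasma.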

[6] = Drug level in Sprague-Dawley rat brain at 10 mg/kg, iv after 180 mins by LC-MS/MS analysis; format: ADME, organism-based; details: read-out: Drug uptake; method in brief: as §2
[7] = Plasma concentration in Sprague-Dawley rat plasma at 10 mg/kg, iv after 30 mins by LC-MS/MS analysis; format: ADME, organism-based; method in brief: as §2
[8] = Plasma concentration in Sprague-Dawley rat plasma at 10 mg/kg, iv after 180 mins by LC-MS/MS analysis; format: ADME, organism-based; method in brief: as §2
[9] = AUC in Sprague-Dawley rat plasma at 10 mg/kg, iv after 30 to 180 mins by LC-MS/MS analysis; format: ADME, organism-based; details: in vivo; method in brief: as §2
[10] = Drug level in Sprague-Dawley rat brain at 10 mg/kg, iv after 90 mins by LC-MS/MS analysis; format: ADME, organism-based; details: read-out: Drug uptake; method in brief: as §2
U-87MG ATCC [11] = assay: Induction of DNA alkylation in human U87MG cells assessed as increase in O6-MedG formation at 10 to 100 uM after 3 hrs by LC-MS/MS analysis; format: cell-based
Method in brief: (§3)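 U87 MG cells incubated with 10 or 100 µM for 3 h at 37 °C, washed, lysed; genomic DNA isopropanol-extracted, hydrolysed 30 min at 37 °C with nuclease P1 and alkaline phosphatase (ammonium acetate/ZnCl2, pH 5.3); [H]O6-MedG internal standard added; O6-MedG peak area by LC–MS/MS.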

[12] = Plasma concentration in Sprague-Dawley rat plasma at 10 mg/kg, iv after 90 mins by LC-MS/MS analysis; format: ADME, organism-based; method in brief: as §2
[13] = Drug level in Sprague-Dawley rat brain at 10 mg/kg, iv after 30 mins by LC-MS/MS analysis; format: ADME, organism-based; details: read-out: Drug uptake; method in brief: as §2
U-87MG ATCC [14] = assay: Induction of DNA alkylation in human U87MG cells assessed as increase in N7-MedG formation after 3 hrs by LC-MS/MS analysis; format: cell-based
[15] = Ratio of AUC in brain to plasma of Sprague-Dawley rat administered as single dose
[16] = Ratio of AUC in human brain to plasma by reversed-phase HPLC analysis
U-87MG ATCC [17] = assay: Antitumor activity against human U87MG cells orthotopically xenografted in Harlan nude mouse brain assessed as increase in mouse survival at 50 umol/kg, iv administered once daily for 5 days; format: functional, organism-based
Method in brief: (§4)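 Orthotopic model: one million luciferase-expressing U87 MG cells surgically implanted into brains of female Harlan nude mice; dosing from day 26 (mean tumor 10.1 mm3), IV in 50% PEG400, once daily ×5; vehicle group dosed IV. Tumor volume by MRI, body weight and mortality tracked; survival followed to day 63, log-rank Mantel–Cox test.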

U-87MG ATCC [18] = assay: Antitumor activity against human U87MG cells orthotopically xenografted in Harlan nude mouse brain assessed as induction of slow tumor growth at 50 umol/kg, iv administered once daily for 5 days; format: functional, organism-based; method in brief: as §4
Rattus norvegicus = assay: Increase in O6-MedG formation in rat brain at 51.5 to 206 umol/kg, iv measured 3 hrs post dose by LC-MS/MS analysis; format: functional, organism-based
Method in brief: (§5)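 Rats (n = 1 per compound per dose) dosed IV at 10, 20 and 40 mg/kg; brain collected 3 h post dose; brain drug concentration and O6-MedG (peak area) measured by LC–MS/MS.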

[19] = Drug level in rat brain at 103 umol/kg, iv measured 3 hrs post dose by LC-MS/MS analysis; format: ADME, organism-based; details: in vivo; method in brief: as §5
[20] = Drug level in rat brain at 106 umol/kg, iv measured 3 hrs post dose by LC-MS/MS analysis; format: ADME, organism-based; details: in vivo; method in brief: as §5
[21] = Cytotoxicity against human U87MG cells assessed as inhibition of cell growth at 100 uM after 72 hrs by MTS assay; format: functional, U-87MG ATCC; details: U-87 MG, read-out: GI
Method in brief: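 U87 MG cells exposed to 100 µM compound for 72 h; growth read by MTS CellTiter 96 assay; treated-cell mean growth (n = 3) divided by vehicle-treated growth (n = 3, set to 100%); SD of three replicates.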

U-87MG ATCC [22] = assay: Induction of DNA alkylation in human U87MG cells assessed as increase in O6-MedG formation at 10 uM after 3 hrs by LC-MS/MS analysis; format: cell-based; method in brief: as §3

fraction unbound at 1 h, 10 µM [1] | Drug uptake [2] [%] | Ratio AUC [3] | AUC [4] [ng·h/mL] | Kp [5] | concentration at 3 h [6] [ng/g] | concentration at 0.5 h [7] [ng/mL] | concentration at 3 h [8] [ng/mL] | AUC [9] [ng·h/g] | concentration at 1.5 h [10] [ng/g] | concentration at 1.5 h [12] [ng/mL] | concentration at 0.5 h [13] [ng/g] | Compound | Activity (U-87MG ATCC [11]) | other results
 |  | 1.4 | 4010 | 0.82 | 401 | 3630 | 539 | 4890 | 1700 | 2140 | 3150 | Cc1ccc2c(c1)c1c(n2C)CCN(CCNC(=O)c2ncn3c(=O)n(C)nnc23)C1 | Active | 
0.11 | 11 | 10.8 | 525 | 1.36 | 47.5 | 399 | 43.7 | 386 | 162 | 123 | 574 | CN1CCc2c(n(CCNC(=O)c3ncn4c(=O)n(C)nnc34)c3ccc(Cl)cc23)C1 |  | 
 |  | 8.9 | 638 | 0.67 | 101 | 850 | 67.1 | 959 | 243 | 387 | 517 | Cc1ccc2c(c1)c1c(n2CCNC(=O)c2ncn3c(=O)n(C)nnc23)CCN(C)C1 | Active | 
 |  | 7.5 | 750 | 0.75 | 32.7 | 1090 | 99.2 | 998 | 142 | 302 | 1100 | Cc1ccc2[nH]c3c(c2c1)CN(CCNC(=O)c1ncn2c(=O)n(C)nnc12)CC3 | Active | 
0.02 | 2 | 2.3 | 2470 | 3.79 | 372 | 483 | 119 | 650 | 945 | 256 | 2020 | Cc1ccc2c(c1)c1c(n2C)CN(C(=O)c2ncn3c(=O)n(C)nnc23)CC1 | Active | Drug uptake [20]: Active; inhibition of growth at 100 µM [21]: 27.3%

Second part, the compound before the results:

Compound | fraction unbound at 1 h, 10 µM [1] | Drug uptake [2] [%] | Ratio AUC [3] | AUC [4] [ng·h/mL] | Kp [5] | concentration at 3 h [6] [ng/g] | concentration at 0.5 h [7] [ng/mL] | concentration at 3 h [8] [ng/mL] | AUC [9] [ng·h/g] | concentration at 1.5 h [10] [ng/g] | concentration at 1.5 h [12] [ng/mL] | concentration at 0.5 h [13] [ng/g] | Activity (U-87MG ATCC [11]) | other results
Cc1ccc2c(c1)c1c(n2C)CN(C(=O)c2nc[nH]c2N)CC1 | 0.01 | 1 |  |  |  |  |  |  |  |  |  |  |  | 
Nc1[nH]cnc1C(=O)N1CCc2c(n(C3CC3)c3c(Cl)cc(Cl)cc23)C1 | 0.01 | 1 |  |  |  |  |  |  |  |  |  |  |  | 
CN1CCc2c(n(CCNC(=O)c3nc[nH]c3N)c3ccc(Cl)cc23)C1 | 0.07 | 7 |  |  |  |  |  |  |  |  |  |  |  | 
NC(=O)c1[nH]cnc1N | 0.48 | 48 |  |  |  |  |  |  |  |  |  |  |  | 
Cn1nnc2c(C(N)=O)ncn2c1=O [TEMOZOLOMIDE] | 0.5 | 50 |  |  | 0.34 | 912 | 12800 | 3100 |  | 2300 | 6480 | 4210 | Dose-dependent effect | Activity (U-87MG ATCC [14]): Active; Kp [15]: 35; Kp [16]: 20; Activity (U-87MG ATCC [17]): Active; Activity (U-87MG ATCC [18]): Active; Activity (Rattus norvegicus): Active; Drug uptake [19]: Active
Cn1nnc2c(C(=O)N3CCc4c(n(C5CC5)c5c(Cl)cc(Cl)cc45)C3)ncn2c1=O | 0.03 | 3 | 0.5 | 11200 | 10.4 | 3570 | 531 | 347 | 1070 | 4830 | 438 | 4950 |  | Activity (U-87MG ATCC [22]): Active
